Measurements gathered from unrelated publications.
Compare with care: the assays were run in different laboratories.
Target: Mitogen-activated protein kinase 11 (MAPK11, Homo sapiens, UniProt Q15759)

SMILES	observed	action	method	tested at	measurement	value
CNCc1ccc(-c2cc(-c3nc(-c4ccc(S(=O)(=O)C(C)C)cc4)cnc3N)on2)cc1	enzyme activity	inhibitor		0.4 µM	inhibition	2%
Nc1cnc(N2CCc3cc(S(=O)(=O)Nc4c(F)cc(Cl)cc4F)cc(N4CCCC4=O)c32)nc1	cell-free assay		competition with immobilised ligand	1 µM	remaining binding	100%
CCCS(=O)(=O)Nc1ccc(F)c(C(=O)c2c[nH]c3ncc(-c4ccc(Cl)cc4)cc23)c1F	enzyme activity	inhibitor		1 µM	inhibition	< 10%
O=C(Nc1cnn(-c2csc(C(=O)NC3COC3)c2)c1)Nc1ccccc1Cl	enzyme activity	inhibitor		5 µM	remaining activity	101%
O=C(N1CCS(=O)(=O)CC1)N1C[C@H](c2ccc(OC(F)(F)F)cc2)C[C@H](c2nc(C3CC3)no2)C1	cell-free assay		competition with immobilised ligand	1 µM	remaining binding	100%
COc1cc(/C=C/C(=O)CC(=O)/C=C/c2ccc(O)c(OC)c2)ccc1O	enzyme activity	inhibitor		1 µM	activity vs control	101%
CN1CCC2(CC1)NC(=O)c1c(c3ccc(Cl)c(Cl)c3n1C)C2C#N (racemic)	thermal stability		DSF	10 µM	ΔTm	0.4 °C
O=C(Nc1cnc(Oc2ccc(F)cc2)nc1)N1CCc2ncccc2[C@@H]1c1ccc(F)cc1	cell-free assay		competition with immobilised ligand	1 µM	remaining binding	84%
CNc1cccc2cc(C(=O)Nc3ccc(C(=O)O)cc3)c(=O)[nH]c12	enzyme activity	inhibitor		10 µM	inhibition	-2.4%
CCN(CC)c1ccc(C2=NNC(=O)CC2C)cc1[N+](=O)[O-] (stereo not drawn)	enzyme activity	inhibitor		10 µM	remaining activity	97%
Cn1c2c(c3ccc(Cl)c(Cl)c31)C(C#N)C1(CCCCC1)NC2=O (racemic)	thermal stability		DSF	10 µM	ΔTm	0.1 °C
Cc1ccc(Nc2nccc(N(C)c3ccc4c(C)n(C)nc4c3)n2)cc1S(N)(=O)=O	enzyme activity	inhibitor		10 µM	inhibition	64%
NS(=O)(=O)c1cc(NC(=O)Cc2ccccc2)ccc1Oc1cccc(Cl)c1	cell-free assay		competition with immobilised ligand	1 µM	remaining binding	100%
N#CCCc1ccc2c(c1)-c1[nH]c3ccc([N+](=O)[O-])cc3c1CC(=O)N2	cell-free assay			0.5 µM	remaining signal	101%
O=C(Nc1cnn(-c2csc(C(=O)NC3COC3)c2)c1)Nc1c(F)cccc1Cl	enzyme activity	inhibitor		5 µM	remaining activity	91.7%
CCN1CCC2(CC1)NC(=O)c1c(c3ccc(Cl)c(Cl)c3n1C)C2C#N (racemic)	thermal stability		DSF	10 µM	ΔTm	-0.3 °C
COc1cc(Nc2cnc(C#N)c(O[C@H](C)CN(C)C)n2)ncc1-c1cnn(C)c1	enzyme activity	inhibitor	radiometric	10 µM	remaining activity	92%
CC(C)(O)[C@H]1CC[C@H](Nc2ccc3ncc(-c4cccc(C(F)(F)F)c4)n3n2)CC1	enzyme activity	inhibitor		1 µM	remaining activity	103%
COc1cc2c(Nc3ccc(Br)cc3F)ncnc2cc1OCC1CCN(C)CC1	cell-free assay			0.5 µM	remaining signal	97.1%
CCN(CC)CCNC(=O)c1c(C)[nH]c(/C=C2\C(=O)Nc3ccc(F)cc32)c1C	enzyme activity	inhibitor		0.3 µM	inhibition	-5%

SMILES	observed	action	method	tested at	measurement	value
CC(C)(C)c1nc(-c2cccc(NS(=O)(=O)c3c(F)cccc3F)c2F)c(-c2ccnc(N)n2)s1	enzyme activity	inhibitor	radiometric	1 µM	remaining activity	104%
COc1cc2ncnc(Nc3ccc(Oc4ccccc4)cc3C)c2cc1OC	enzyme activity	inhibitor		1 µM	inhibition	5%
CNC(=O)c1cc(Oc2ccc(NC(=O)Nc3ccc(Cl)c(C(F)(F)F)c3)cc2)ccn1	cell-free assay			0.5 µM	remaining signal	46.9%
FC(F)c1nc2ccccc2n1-c1nc(N2CCOCC2)nc(N2CCOCC2)n1	enzyme activity	inhibitor		10 µM	remaining activity	95%
O=C1Nc2ccc(Cl)cc2C1=Cc1cc(Cl)c(O)c(Cl)c1	cell-free assay			0.5 µM	remaining signal	99.2%
Cn1c2c(Cl)c(Cl)ccc2c2cn[nH]c(=O)c21	thermal stability		DSF	10 µM	ΔTm	0.1 °C
Cc1cnc(NC2CCOCC2)nc1-n1cnc(C(=O)NC(CN)c2cc(F)cc(Cl)c2)c1 (stereo not drawn)	enzyme activity	inhibitor	radiometric	1 µM	remaining activity	78%
COc1cccc2c(NCc3ccccc3)nc(-n3c(N)nc4ccccc43)nc12	target engagement in cells	inhibitor	chemoproteomics	20 mM	inhibition	-9.6%
O=C(CSc1nc2nccnc2c(=O)n1CCc1ccccc1)Nc1nccs1	enzyme activity	inhibitor		10 µM	inhibition	5%
O=C1NC(c2ccccn2)Sc2ccccc21 (stereo not drawn)	cell-free assay		competition with immobilised ligand	1 µM	remaining binding	100%
CN1CC(Oc2cnc(C#N)cc2-c2ccn3nc(NC(=O)C4CC4)cc3c2)C1	enzyme activity	inhibitor		1 µM	inhibition	10%
Cn1c2c(c3ccc(Cl)c(Cl)c31)C(C#N)C(C)(C)NC2=O (stereo not drawn)	thermal stability		DSF	10 µM	ΔTm	0.8 °C
Oc1cccc(-c2nc(N3CCOCC3)c3oc4ncccc4c3n2)c1	enzyme activity	inhibitor		10 µM	remaining activity	100%
Cc1cc(-n2nc(Cc3cc(F)cc(C(F)(F)F)c3)nc2C)ccc1C(N)=O	cell-free assay		competition with immobilised ligand	1 µM	remaining binding	90%
CCCOc1ccc(OC)c(F)c1C(=O)c1ccc(C(=O)N[C@@H]2CNC[C@H]2NC(=O)c2ccc3[nH]ncc3c2)cc1	enzyme activity	inhibitor		10 µM	remaining activity	96%
CC(C)(O)c1cncc(-c2nc3ccc(F)cc3n2C2CC2)c1	cell-free assay		competition with immobilised ligand	1 µM	remaining binding	100%
Nc1nc(Nc2ccccc2)sc1C(=O)c1c(F)cccc1F	enzyme activity	inhibitor		10 µM	remaining activity	12%
O=C(NCCCC1CCCCC1)c1ccc(CNC(=O)c2cnn(-c3ccccc3)c2C(F)(F)F)cc1	cell-free assay		competition with immobilised ligand	0.1 µM	remaining binding	100%
CCC1(CC)NC(=O)c2c(c3ccc(Cl)c(Cl)c3n2C)C1C#N (stereo not drawn)	thermal stability		DSF	10 µM	ΔTm	0.1 °C
